{
  "source": "ChEMBL document CHEMBL4270654",
  "about": "“Identification of DK419, a potent inhibitor of Wnt/β-catenin signaling and colorectal cancer growth” (Bioorg Med Chem, 2018)",
  "key": {"Homo sapiens [1]": {"species": "Homo sapiens", "assay": "Inhibition of Wnt/beta-catenin signaling pathway in human CRC240 cells cytosol lysate assessed as reduction in Axin2 protein expression at 5 uM after 18 hrs by Western blot analysis", "format": "cell-based", "outline": "(§1)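 CCRC240, HCT116 or SW480 cells were grown to 50–70% confluency and exposed 18 h to 5 μM compound in DMSO. Whole-cell lysates were blotted for c-Myc, cyclin D1 and survivin. Hypotonic cytosolic fractions, syringe-dispersed and centrifuged 120 min, were blotted for β-catenin and Axin2. β-Actin served as loading control.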"}, "CCD-841CoN [2]": {"tested_on": "CCD-841CoN", "assay": "Stimulation of mitochondrial respiration in human CCD-841-CoN cells assessed as increase in oxygen consumption rate at 1 uM under basal conditions by polarographic analysis"}, "Homo sapiens [3]": {"species": "Homo sapiens", "assay": "Inhibition of Wnt/beta-catenin signaling pathway in human CRC240 whole cell lysate assessed as reduction in cyclin D1 protein expression at 5 uM after 18 hrs by Western blot analysis", "outline": "as §1"}, "Homo sapiens [4]": {"species": "Homo sapiens", "assay": "Inhibition of Wnt/beta-catenin signaling pathway in human CRC240 whole cell lysate assessed as reduction in survivin protein expression at 5 uM after 18 hrs by Western blot analysis", "outline": "as §1"}, "Homo sapiens [5]": {"species": "Homo sapiens", "assay": "Inhibition of Wnt/beta-catenin signaling pathway in human SW480 whole cell lysate harboring APC mutation assessed as reduction in c-Myc protein expression at 5 uM after 18 hrs by Western blot analysis", "outline": "as §1"}, "CCD-841CoN [6]": {"tested_on": "CCD-841CoN", "assay": "Stimulation of mitochondrial respiration in human CCD-841-CoN cells assessed as increase in oxygen consumption rate at 1 uM in presence of rotenone and […] antimycin A by polarographic analysis", "format": "functional, cell-based", "outline": "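CCD841Co cells were plated at 8000 per well and attached overnight. OCR was measured on a Seahorse XFp analyzer under basal conditions after 1 μM compound or DMSO was added. This was followed by 1 μM oligomycin, 1 μM FCCP, then 0.5 μM rotenone plus antimycin A (Mito Stress Test). Data given as mean ± SD, n = 2.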"}, "HCT-116": {"tested_on": "HCT-116", "assay": "Antiproliferative activity against human HCT116 cells after 72 hrs by colorimetric MTS assay", "format": "functional, cell-based", "settings": "HCT-116, 72 h", "outline": "(§2)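 Cells plated at 5000 per well in their own media (Leibovitz's for SW948; McCoy's 5A for HT-29/HCT116; MEM for SW480; RPMI for CRC240/DLD-1) with 10% FBS. Exposed 72 h to compound, 0.001–10 μM or 0.04–10 μM, then colorimetric MTS read-out. […] CRC240 is a patient-derived xenograft line.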"}, "Homo sapiens [7]": {"species": "Homo sapiens", "assay": "Inhibition of Wnt/beta-catenin signaling pathway in human HCT116 whole cell lysate harboring beta-catenin mutation assessed as reduction in survivin protein expression at 5 uM after 18 hrs by Western blot analysis", "outline": "as §1"}, "Homo sapiens [8]": {"species": "Homo sapiens", "assay": "Inhibition of Wnt/beta-catenin signaling pathway in human CRC240 cells cytosol lysate assessed as reduction in beta-catenin protein expression at 5 uM after 18 hrs by Western blot analysis", "format": "cell-based", "outline": "as §1"}, "Homo sapiens [9]": {"species": "Homo sapiens", "assay": "Inhibition of Wnt/beta-catenin signaling pathway in human HCT116 whole cell lysate harboring beta-catenin mutation assessed as reduction in c-Myc protein expression at 5 uM after 18 hrs by Western blot analysis", "outline": "as §1"}, "SW480": {"tested_on": "SW480", "assay": "Antiproliferative activity against human SW480 cells after 72 hrs by colorimetric MTS assay", "format": "functional, cell-based", "settings": "SW480, 72 h", "outline": "as §2"}, "Homo sapiens [10]": {"species": "Homo sapiens", "assay": "Inhibition of Wnt/beta-catenin signaling pathway in human SW480 whole cell lysate harboring APC mutation assessed as reduction in cyclin D1 protein expression at 5 uM after 18 hrs by Western blot analysis", "outline": "as §1"}, "Homo sapiens [11]": {"species": "Homo sapiens", "assay": "Inhibition of Wnt/beta-catenin signaling pathway in human HCT116 cells cytosol lysate harboring beta-catenin mutation assessed as reduction in beta-catenin protein expression at 5 uM after 18 hrs by Western blot analysis", "format": "cell-based", "outline": "as §1"}, "[12]": {"target": "Frizzled-1 (Homo sapiens) (UniProt Q9UP38)", "sequence (Q9UP38 70-647 limits assumed)": "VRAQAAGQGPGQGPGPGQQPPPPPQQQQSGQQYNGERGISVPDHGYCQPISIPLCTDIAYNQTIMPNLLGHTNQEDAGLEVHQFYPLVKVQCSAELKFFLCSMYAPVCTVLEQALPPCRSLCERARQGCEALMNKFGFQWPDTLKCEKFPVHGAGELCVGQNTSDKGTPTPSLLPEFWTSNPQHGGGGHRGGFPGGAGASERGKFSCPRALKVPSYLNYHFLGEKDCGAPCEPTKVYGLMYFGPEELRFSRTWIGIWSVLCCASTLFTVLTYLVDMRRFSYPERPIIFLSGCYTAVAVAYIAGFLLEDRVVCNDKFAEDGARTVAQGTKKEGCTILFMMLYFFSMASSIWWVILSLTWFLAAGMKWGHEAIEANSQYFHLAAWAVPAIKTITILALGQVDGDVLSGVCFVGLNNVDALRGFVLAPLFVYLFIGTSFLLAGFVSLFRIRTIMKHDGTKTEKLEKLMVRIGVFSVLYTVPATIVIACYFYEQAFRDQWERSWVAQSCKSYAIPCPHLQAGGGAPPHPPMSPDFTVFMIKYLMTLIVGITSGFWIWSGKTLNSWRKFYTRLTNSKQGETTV", "assay": "Induction of GFP-tagged Fzd1 (unknown origin) internalization expressed in human U2OS cells at 12.5 after 6 hrs by confocal microscopic method", "format": "functional, cell-based", "outline": "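U2OS cells stably expressing Fzd1-GFP were grown 24 h in confocal dishes and then treated 6 h at 37 °C with 12.5 μM compound, DMSO as control. Cells were fixed in 4% paraformaldehyde and imaged by confocal microscopy (488 nm excitation). Internalization was scored as intracellular green punctate vesicles.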"}, "Homo sapiens [13]": {"species": "Homo sapiens", "assay": "Inhibition of Wnt/beta-catenin signaling pathway in human HCT116 cells cytosol lysate harboring beta-catenin mutation assessed as reduction in Axin2 protein expression at 5 uM after 18 hrs by Western blot analysis", "format": "cell-based", "outline": "as §1"}, "HT-29": {"tested_on": "HT-29", "assay": "Antiproliferative activity against human HT-29 cells after 72 hrs by colorimetric MTS assay", "format": "functional, cell-based", "settings": "HT-29, 72 h", "outline": "as §2"}, "Homo sapiens [14]": {"species": "Homo sapiens", "assay": "Inhibition of Wnt/beta-catenin signaling pathway in human SW480 whole cell lysate harboring APC mutation assessed as reduction in survivin protein expression at 5 uM after 18 hrs by Western blot analysis", "outline": "as §1"}, "SW948": {"tested_on": "SW948", "assay": "Antiproliferative activity against human SW948 cells after 72 hrs by colorimetric MTS assay", "format": "functional, cell-based", "settings": "SW948, 72 h", "outline": "as §2"}, "Homo sapiens [15]": {"species": "Homo sapiens", "assay": "Inhibition of Wnt/beta-catenin signaling pathway in human CRC240 whole cell lysate assessed as reduction in c-Myc protein expression at 5 uM after 18 hrs by Western blot analysis", "outline": "as §1"}, "DLD-1": {"tested_on": "DLD-1", "assay": "Antiproliferative activity against human DLD1 cells after 72 hrs by colorimetric MTS assay", "format": "functional, cell-based", "settings": "DLD-1, 72 h", "outline": "as §2"}, "[16]": {"target": "AMP-activated protein kinase, AMPK (Homo sapiens) (UniProt P54646+O43741+P54619+Q9UGJ0+Q9Y478+Q13131+Q9UGI9)", "assay": "Induction of AMPK phosphorylation in human CCD-841-CoN cells at 0.1 to 10 uM after 2 hrs by Western blot analysis", "format": "cell-based", "outline": "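Colonic epithelial CCD841Co cells were seeded at 0.27 million per well on poly-D-lysine-coated wells and attached overnight. Medium was then switched to glucose-free DMEM with 2 mM pyruvate and 2 mM glutamine containing compound or DMSO. Whole-cell lysates were immunoblotted for phospho-Thr172 AMPK and total AMPK, with β-actin as loading control. Methods give 30 min exposure; legend gives 2 h.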"}, "Homo sapiens [17]": {"species": "Homo sapiens", "assay": "Inhibition of Wnt/beta-catenin signaling pathway in human SW480 cells cytosol lysate harboring APC mutation assessed as reduction in beta-catenin protein expression at 5 uM after 18 hrs by Western blot analysis", "format": "cell-based", "outline": "as §1"}, "[18]": {"assay": "Inhibition of Wnt3A-stimulated Wnt/beta-catenin pathway in HEK293 cells transfected with p8xTOPFlash, Renilla luciferase plasmid pRL-TK and pLKO.1 after 6 hrs by Dual topflash luciferase reporter assay", "format": "cell-based", "settings": "Homo sapiens, HEK293, 6 h", "outline": "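HEK293 cells stably carrying p8xTOPFlash, pRL-TK and pLKO.1 were grown overnight to confluence in MEM/10% FBS with 1 μg/ml puromycin. Wnt-3A conditioned medium (from L Wnt-3A cells) containing compound (0.04–10 μM) or DMSO was added for 6 h. Dual-luciferase was read, with the Wnt3A+DMSO signal set as 100%.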"}, "Homo sapiens [19]": {"species": "Homo sapiens", "assay": "Inhibition of Wnt/beta-catenin signaling pathway in human SW480 cells cytosol lysate harboring APC mutation assessed as reduction in Axin2 protein expression at 5 uM after 18 hrs by Western blot analysis", "format": "cell-based", "outline": "as §1"}, "[20]": {"assay": "Antiproliferative activity against human CRC240 cells after 72 hrs by colorimetric MTS assay", "format": "functional, cell-based", "outline": "as §2"}},
  "note": "Active and inactive are the calls of the source. The calls are words filed in the database; no cut-off is given here.",
  "data": [
    {"smiles": "O=C(Nc1ccc([N+](=O)[O-])cc1Cl)c1cc(Cl)ccc1O", "note": "[NICLOSAMIDE]", "values": [
      {"measurement": "inhibition", "setting": "Homo sapiens [1]", "result": "Active"},
      {"measurement": "Activity", "setting": "CCD-841CoN [2]", "result": "Active"},
      {"measurement": "inhibition", "setting": "Homo sapiens [3]", "result": "Active"},
      {"measurement": "inhibition", "setting": "Homo sapiens [4]", "result": "Active"},
      {"measurement": "inhibition", "setting": "Homo sapiens [5]", "result": "Active"},
      {"measurement": "Activity", "setting": "CCD-841CoN [6]", "result": "inactive"},
      {"measurement": "IC50", "setting": "HCT-116", "result": 410, "unit": "nM"},
      {"measurement": "inhibition", "setting": "Homo sapiens [7]", "result": "Active"},
      {"measurement": "inhibition", "setting": "Homo sapiens [8]", "result": "Active"},
      {"measurement": "inhibition", "setting": "Homo sapiens [9]", "result": "Active"},
      {"measurement": "IC50", "setting": "SW480", "result": 980, "unit": "nM"},
      {"measurement": "inhibition", "setting": "Homo sapiens [10]", "result": "Active"},
      {"measurement": "inhibition", "setting": "Homo sapiens [11]", "result": "Active"},
      {"measurement": "Activity", "setting": "[12]", "result": "Active"},
      {"measurement": "inhibition", "setting": "Homo sapiens [13]", "result": "Active"},
      {"measurement": "IC50", "setting": "HT-29", "result": 130, "unit": "nM"},
      {"measurement": "inhibition", "setting": "Homo sapiens [14]", "result": "Active"},
      {"measurement": "IC50", "setting": "SW948", "result": 110, "unit": "nM"},
      {"measurement": "inhibition", "setting": "Homo sapiens [15]", "result": "Active"},
      {"measurement": "IC50", "setting": "DLD-1", "result": 2390, "unit": "nM"},
      {"measurement": "Activity", "setting": "[16]", "result": "Active"},
      {"measurement": "inhibition", "setting": "Homo sapiens [17]", "result": "Active"},
      {"measurement": "IC50", "setting": "[18]", "result": 450, "unit": "nM"},
      {"measurement": "inhibition", "setting": "Homo sapiens [19]", "result": "Active"},
      {"measurement": "IC50", "setting": "[20]", "result": 890, "unit": "nM"}
    ]},
    {"smiles": "O=C(Nc1ccc(C(F)(F)F)cc1)c1cc(Cl)cc2nc(C(F)(F)F)[nH]c12", "values": [
      {"measurement": "inhibition", "setting": "Homo sapiens [1]", "result": "Active"},
      {"measurement": "Activity", "setting": "CCD-841CoN [2]", "result": "Active"},
      {"measurement": "inhibition", "setting": "Homo sapiens [3]", "result": "Active"},
      {"measurement": "inhibition", "setting": "Homo sapiens [4]", "result": "Active"},
      {"measurement": "inhibition", "setting": "Homo sapiens [5]", "result": "Active"},
      {"measurement": "Activity", "setting": "CCD-841CoN [6]", "result": "inactive"},
      {"measurement": "IC50", "setting": "HCT-116", "result": 280, "unit": "nM"},
      {"measurement": "inhibition", "setting": "Homo sapiens [7]", "result": "Active"},
      {"measurement": "inhibition", "setting": "Homo sapiens [8]", "result": "Active"},
      {"measurement": "inhibition", "setting": "Homo sapiens [9]", "result": "Active"},
      {"measurement": "IC50", "setting": "SW480", "result": 330, "unit": "nM"},
      {"measurement": "inhibition", "setting": "Homo sapiens [10]", "result": "Active"},
      {"measurement": "inhibition", "setting": "Homo sapiens [11]", "result": "Active"},
      {"measurement": "Activity", "setting": "[12]", "result": "Active"},
      {"measurement": "inhibition", "setting": "Homo sapiens [13]", "result": "Active"},
      {"measurement": "IC50", "setting": "HT-29", "result": 120, "unit": "nM"},
      {"measurement": "inhibition", "setting": "Homo sapiens [14]", "result": "Active"},
      {"measurement": "IC50", "setting": "SW948", "result": 70, "unit": "nM"},
      {"measurement": "inhibition", "setting": "Homo sapiens [15]", "result": "Active"},
      {"measurement": "IC50", "setting": "DLD-1", "result": 360, "unit": "nM"},
      {"measurement": "Activity", "setting": "[16]", "result": "Active"},
      {"measurement": "inhibition", "setting": "Homo sapiens [17]", "result": "Active"},
      {"measurement": "IC50", "setting": "[18]", "result": 190, "unit": "nM"},
      {"measurement": "inhibition", "setting": "Homo sapiens [19]", "result": "Active"},
      {"measurement": "IC50", "setting": "[20]", "result": 320, "unit": "nM"}
    ]}
  ]
}
